For 98 compounds, cytotoxicity results are on record in ChEMBL document CHEMBL4513216, “Probing the Open Global Health Chemical Diversity Library for Multistage-Active Starting Points for Next-Generation Antimalarials” (ACS Infect Dis, 2020).

Structures are written as SMILES.

The nature of this data set: Toxicity liver stage against HepG2, at 10uM. Also on record: test concentration 10 uM, cell line HepG2-A16-CD81EGFP. The class given is cell-based. The note with it: human, HepG2-A16-CD81EGFP cells; read-out: INHIBITION
Summed up:
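Uninfected HepG2-A16-CD81EGFP cells, 3 × 10^3 per well, 1536-well, plated on prespotted compound at 10 μM final, parasite-free screening media added to match infected plates; puromycin 10 μM positive, DMSO 0.5% negative; run in parallel with 48 h PbLuc assay at 37 °C, 5% CO2; viability by CellTiter-Glo luminescence, normalized to controls.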
With `O=c1cc(CSc2nnc[nH]2)nc2sc3c(n12)CCCC3`, the cytotoxicity at 10 µM is -6.04%.
On to `CC(C)CCn1nc2ccc(S(=O)(=O)N3CCOCC3)cn2c1=O`, for which the cytotoxicity at 10 µM is -2.13%.
`CCOCC(=O)NCCCn1ccnc1-c1ccccc1`: the cytotoxicity at 10 µM is -1.11%.
Then `O=C(O)CC(CC(=O)NCCc1ccsc1)c1cccs1` (stereo not drawn), with -10.9%; and `CCOc1ccc(-c2cc(=O)n3c(n2)CCCCC3)cc1`, with 5.36%; and `CC(C)Cc1nc(OCC(N)=O)c(C#N)c2c1CCC2`, with 75.7%.
With `COC(=O)CC(c1cnn(C)c1)c1oc(C)cc(=O)c1O` (stereo not drawn) the figure was 21.9%; with `NC(=O)c1ccc2c(c1)nc1n2CCN(Cc2ccccc2)C1`, -8.8%.
Consider `c1cnc2c(CN3CCCCC3c3ccncn3)cnn2c1` (stereo not drawn), for which the cytotoxicity at 10 µM is -10.2%.
In the case of `CN1CCN(c2ncccn2)CC(C(=O)N(C)C)C1` (stereo not drawn), the cytotoxicity at 10 µM was 0.651%.
Then `Oc1cc(C2CCCCN2C2CCCC2)nc(-c2ccncc2)n1` (stereo not drawn), with 5.94%; and `COc1cccc(CNCc2nc3ccccc3c(=O)[nH]2)c1`, with 1.26%; and `CO[C@H]1CN(S(=O)(=O)c2ccc(C)cc2)C[C@@]12CCCO2`, with -0.479%.
In the case of `CCn1ccc2ccnc(CC3CN(C(=O)c4ccc(F)cc4)C3)c21`, the cytotoxicity at 10 µM is -3.3%.
With `CC(=O)N1CCN([C@@H]2CC[C@@H](NC(=O)c3cncc(C)c3)[C@H]2O)CC1`, the cytotoxicity at 10 µM came to 2.6%.
As for `CCc1ccccc1CNC(=O)CCc1cnn(C)c1`, the cytotoxicity at 10 µM was -3.09%.
As for `Cc1noc(C2CCN(C(=O)c3cc(Cl)c(Cl)n3C)CC2)n1`, the cytotoxicity at 10 µM stood at 10.7%.
Then `CC(O)CN(C)c1cc(C(F)(F)F)nc(-c2cccnc2)n1` (stereo not drawn), with -6.68%; and `CC(C)C(C)N(C)C(=O)COc1ccccc1C#N` (stereo not drawn), with -3.28%.
Then `CC(C)(C)c1nccc(N2CCCCC2CNS(C)(=O)=O)n1` (stereo not drawn), with -2.84%.
With `COc1cc(CNC(=O)Nc2nnc(C3CC3)s2)ccc1O` the figure was 31.3%; with `CC1CN(c2ccc(NC(=O)Cn3cccn3)cc2)CCO1` (stereo not drawn), 3.94%; with `Cn1cnnc1CNC(=O)Nc1ccc(OC2CCC2)c(F)c1`, 1.03%.
With `CCCN(C)C(=O)c1cc(S(=O)(=O)NCC)ccc1C`, the cytotoxicity at 10 µM is -0.403%.
Then `CS(=O)(=O)Nc1ccc(CNC(=O)CN2CCc3ccccc32)cc1`, with 7.1%; and `CC(CN1CCCC1=O)NC(=O)c1ccc(-c2ccco2)[nH]c1=O` (stereo not drawn), with -5.04%.
Then `Cc1cnn(CCNCC(O)c2cccc(Br)c2)c1` (stereo not drawn), with 1.66%.
Turning to `Cc1cccc(N2CCN(C(=O)CN3CCC(C(N)=O)CC3)CC2)c1`, the cytotoxicity at 10 µM came out at 4.52%.
On to `CSc1nsc(NC(=O)N2CCc3ccccc3C2)n1`, for which the cytotoxicity at 10 µM turned out to be 11.3%.
For the compound `Cc1nccn1-c1cc(CNC(=O)N2CCSCC2)ccn1`, the cytotoxicity at 10 µM was -0.613%.
On to `CS(=O)(=O)CCn1ccc(NC(=O)Cc2cccc(Cl)c2)n1`, for which the cytotoxicity at 10 µM was -3.36%.
Regarding `COCCn1cc(NC(=O)C(C)CCc2ccccc2F)ccc1=O` (stereo not drawn), the cytotoxicity at 10 µM is -3.73%.
Turning to `c1coc(-c2nnc(CN(Cc3cccs3)CC3CCCO3)o2)c1` (stereo not drawn), the cytotoxicity at 10 µM was 5.79%.
With `Cn1cc(C(=O)Nc2ccnc(Oc3ccccc3)c2)ccc1=O` the figure was -4.5%; with `CCC(NC(=O)c1ccc2[nH]ccc2c1)C(=O)N1CCOCC1` (stereo not drawn), 5.84%; with `CC(C)CNC(=O)CNC(=O)NCC(O)c1ccc2ccccc2c1` (stereo not drawn), -2.52%.
Then `Cc1cc(CNC2(c3ccc(Cl)cc3)CC2)no1`, with 1.5%.
On to `N#Cc1cccc(S(=O)(=O)N2CC(CC(=O)O)c3ccccc32)c1` (stereo not drawn), for which the cytotoxicity at 10 µM was -1.11%.
With `CN(CC(=O)NC(Cc1ccccc1)C1CCCC1)S(C)(=O)=O` (stereo not drawn) the figure was 15.1%.
As to `COC(=O)N1CCN(CCCc2nnnn2-c2ccccc2)CC1`, the cytotoxicity at 10 µM was 14%.
As for `O=C(NCC1(O)CCOC1)c1ccccc1Cl` (stereo not drawn), the cytotoxicity at 10 µM was -40.3%.
Then `Cc1cc(CCC(=O)N2CCC(O)CC2)ccc1Br`, with -4.3%; and `CCCC(=O)N1CCCCC1C(=O)Nc1ccc(-c2nnc[nH]2)cc1` (stereo not drawn), with 7.65%.
Then `CCN(CC)c1ccc(C(=O)NCc2cccnc2-n2cncn2)cn1`, with 11.7%; and `COc1ccc(NC(=O)C2CCOC2)c(N2CCN(C(C)=O)CC2)n1` (stereo not drawn), with -12.2%; and `CC(O)CN1CCN(C(=O)c2cnn(-c3ccc(Cl)cc3)c2)CC1` (stereo not drawn), with -10.3%.
With `Cn1cc(S(=O)(=O)N2CCCC2CC(=O)c2cccs2)cn1` (stereo not drawn), the cytotoxicity at 10 µM was -8.08%.
As to `COCCN(Cc1ccc(F)cc1Cl)C(=O)c1ccc(=O)[nH]n1`, the cytotoxicity at 10 µM amounted to 0.469%.
Then `CC(C)c1noc(CN(Cc2ccccc2F)C2CC2)n1`, with -7.96%; and `CC(O)CN1CCN(C(=O)c2cc3ccccc3[nH]c2=O)CC1` (stereo not drawn), with 0.407%; and `Cc1cccc(CN2CC[C@@H]3O[C@@H](C(=O)N4CCN(C)CC4)C[C@@H]32)c1`, with 8.01%.
`O=C(c1ccnnc1)N1CCC2(CC1)CCN(C(=O)c1cccnc1)C2`: the cytotoxicity at 10 µM is -97.8%.
With `COCCC(=O)N1CCC2(COCc3cnc(-c4ccccc4)nc32)C1` (stereo not drawn) the figure was 3.6%.
On to `O=C(C1CCC1)N1CCn2c(COc3ncccn3)nnc2C1`, for which the cytotoxicity at 10 µM is 3.09%.
Then `CSCc1noc(CNC(=O)C2CCN(C(=O)C3CCC3)CC2)n1`, with 6.35%; and `COc1ccc(Cc2nc3c([nH]2)CC(C)(C)CNC3=O)c(OC)c1`, with -1.02%.
Then `O=C(c1cnn[nH]1)N(CCCO)Cc1cccnc1`, with -2.48%.
With `CC(C)c1cc(CN2CCN(c3cccnc3)CC2)n(C)n1` the figure was -0.0184%.
With `Cc1cc(CNC(=O)C2CC(=O)N(CCN(C)C)C2)cc(C)n1` (stereo not drawn), the cytotoxicity at 10 µM was determined as 3.05%.
Then `CC(C)c1noc(C2CC(=O)N(CCN(C)C)C2)n1` (stereo not drawn), with -8.25%.
As for `Cc1nc[nH]c1CN1CCOC(CCNC(=O)c2ccsc2)C1` (stereo not drawn), the cytotoxicity at 10 µM is -13.1%.
Then `CCCc1nnc(NCCc2noc(C3CC3)n2)o1`, with 0.0902%; and `C1CCC(c2nnc3sc(C4CCOC4)nn23)C1` (stereo not drawn), with -2.16%; and `COc1ccc(CCN(C)C(C(=O)O)c2ccc(F)c(C)c2)cc1OC` (stereo not drawn), with 2.93%.
Then `Cc1[nH]c2c(C)ccc(C)c2c1CC(=O)NCc1csc(N(C)C)n1`, with -6.65%; and `Cc1cnc(N2CCCC(O)C2)nc1-c1ccnn1C` (stereo not drawn), with -0.271%; and `Cc1cccc2cc(CN3CCC(O)(CN4CCCC4)CC3)c(=O)[nH]c12`, with -14.9%.
With `Cc1ccc(CCNC(=O)CC2COCCN2S(=O)(=O)N(C)C)s1` (stereo not drawn) the figure was 1.69%; with `Nc1nc2c(c(=O)[nH]1)CCN(C(=O)c1cccc3nccnc13)C2`, -11.4%; with `CC(C)CN1CCc2[nH]cnc2C12CCN(C(=O)c1cccnc1)CC2`, 23.4%.
With `CNc1cc(CCNC(=O)c2cccnc2)nc(-c2ccncc2)n1`, the cytotoxicity at 10 µM is 1.52%.
As to `CC(C)c1noc(CN2CCN(C(=O)c3ccc(F)cc3)CC2)n1`, the cytotoxicity at 10 µM is -9.73%.
For the compound `c1ccc(-c2noc(CCCN3CCCC3Cn3cncn3)n2)cc1` (stereo not drawn), the cytotoxicity at 10 µM was -2.06%.
For `Cn1ccnc1CN1CCN(CC(=O)NCc2cccs2)CC1`, the cytotoxicity at 10 µM is -8.25%.
With `COc1c(CNCc2ccc(Cn3ccnc3)cc2)c(C)nn1C`, the cytotoxicity at 10 µM was -25.1%.
With `CC(Cn1ccnc1)NC(=O)NCCc1cccnc1` (stereo not drawn), the cytotoxicity at 10 µM is -12.1%.
Consider `Cc1cccc(NC2CCN(C(=O)Nc3ccncc3)CC2)n1`, for which the cytotoxicity at 10 µM was -17.1%.
For the compound `COc1ccc2cc(C(=O)N3CCCC3Cn3cc(C)cn3)[nH]c2c1` (stereo not drawn), the cytotoxicity at 10 µM is -0.743%.
Then `CN(Cc1cnn(C)c1)C(=O)C1CCCN1Cc1ccccn1` (stereo not drawn), with -25.8%; and `CC(C)c1nc2n(n1)CC(NCc1nc(C3CC3)no1)CC2` (stereo not drawn), with -7.59%; and `COc1cccc(C(=O)N2CCCC(CNS(C)(=O)=O)C2)c1` (stereo not drawn), with -17.9%.
With `Cc1nnc2n1CCN(C(=O)c1cc(C)n(-c3ccccn3)c1C)C2` the figure was 0.765%; with `COc1cc(C(=O)N(Cc2cnn(C)c2)C(C)C)ccc1OCC(N)=O`, -5.45%; with `O=C(CN1CCOC(Cn2cccn2)C1)NCCc1ccc(F)cc1` (stereo not drawn), -15.6%.
With `O=C(C1CCS(=O)(=O)C1)N1CCN(c2cnccn2)CC1` (stereo not drawn), the cytotoxicity at 10 µM was -6.66%.
`CCOC1CCN(C(=O)c2cnn(-c3ccccc3Cl)c2)CC1`: the cytotoxicity at 10 µM is -9.78%.
With `COc1cc(C)nc(N2CCN(C(=O)c3ccccc3C)CC2)n1` the figure was -2.18%.
With `CCc1nc(C2CCCN2CCn2cncn2)no1` (stereo not drawn) the figure was -8.13%; with `Cc1cc(C)nc(NCCC(=O)NCCn2ccnc2C)n1`, 2.77%.
Then `O=C(c1cccnc1)N1CCC2(CC1)CCN(c1ccsc1)C2=O`, with 6.84%; and `CC(C)CN1CCO[C@H]2CCN(c3cnccn3)CC[C@@H]21`, with 2.31%; and `COCC1CC2(CCN(c3ccc(C)nn3)CC2)CN1C(C)C` (stereo not drawn), with -112%.
Consider `CCCN1CCC(c2nc3ccc(-c4ccncc4)cn3n2)CC1`, for which the cytotoxicity at 10 µM was -117%.
Regarding `CCCNCc1cn(Cc2ccccc2)nc1-c1cccnc1`, the cytotoxicity at 10 µM came out at 5.13%.
With `Cn1ccnc1CN1CCC2(CC1)CCN(c1ccccc1)C2=O`, the cytotoxicity at 10 µM was -9.06%.
With `Cc1cccc(CO[C@@H]2CC[C@H]3[C@H]2OCCN3Cc2ccsc2)n1` the figure was -16.3%; with `O=c1cc(Cn2cncn2)nc2n1CCCN(CCN1CCCC1)C2`, 2.78%; with `NC1CCC(n2cc(C(=O)N[C@H]3CCCc4ccccc43)nn2)CC1` (stereo partly drawn), -5.71%.
